Results from ChEMBL document CHEMBL5247575 (J Med Chem, 2018).

Tests used:
[1] = test system: Bacteria; assay: Inhibition of bacteria ADC-7 assessed as Koff rate using nitrocefin as substrate incubated for 30 mins
[2] = test system: Klebsiella pneumoniae; assay: Antibacterial activity against Klebsiella pneumoniae jefferson 1775 producing OXA-48 by broth microdilution method; type: functional
[3] = test system: Pseudomonas aeruginosa; assay: Antibacterial activity against Pseudomonas aeruginosa CL232 by broth microdilution method; type: functional
[4] = test system: Pseudomonas aeruginosa; assay: Antibacterial activity against Pseudomonas aeruginosa 839 by broth microdilution method; type: functional
[5] = test system: Escherichia coli; assay: Synergistic antibacterial activity against Escherichia coli DH10B assessed as cefepime MIC at 4 ug/ml by broth microdilution method; type: functional; details: dose 4 µg/ml
[6] = test system: Escherichia coli; assay: Synergistic antibacterial activity against Escherichia coli DH10B transfected with pBR322-catI-KPC-2 assessed as cefepime MIC at 4 ug/ml by broth microdilution method; type: functional; details: dose 4 µg/ml
Method in brief: (§1)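 Broth microdilution per CLSI guidelines, using custom frozen panels. […] Each partner drug was also tested alone. MICs were run in triplicate and the modal value is reported.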

[7] = test system: Escherichia coli; assay: Synergistic antibacterial activity against Escherichia coli DH10B transfected with pBC SK (-) OXA-48 assessed as cefepime MIC at 4 ug/ml by broth microdilution method; type: functional; details: dose 4 µg/ml; method in brief: as §1
[8] = test system: Acinetobacter baumannii; assay: Synergistic antibacterial activity against ADC deleted Acinetobacter baumannii assessed as cefepime MIC at 4 ug/ml by broth microdilution method; type: functional; details: dose 4 µg/ml
[9] = test system: Acinetobacter baumannii; assay: Synergistic antibacterial activity against ADC deleted Acinetobacter baumannii transfected with pWH1266 OXA-23 assessed as cefepime MIC at 4 ug/ml by broth microdilution method; type: functional; details: dose 4 µg/ml
[10] = test system: Klebsiella pneumoniae; assay: Synergistic antibacterial activity against Klebsiella pneumoniae 660/1568 producing KPC-3 assessed as cefepime MIC at 4 ug/ml by broth microdilution method; type: functional; details: dose 4 µg/ml; method in brief: as §1
[11] = test system: Klebsiella pneumoniae; assay: Synergistic antibacterial activity against Klebsiella pneumoniae 935/1884 producing KPC-3 assessed as cefepime MIC at 4 ug/ml by broth microdilution method; type: functional; details: dose 4 µg/ml
[12] = test system: Klebsiella pneumoniae; assay: Synergistic antibacterial activity against Klebsiella pneumoniae 972/1910 producing KPC-3 assessed as cefepime MIC at 4 ug/ml by broth microdilution method; type: functional; details: dose 4 µg/ml
[13] = test system: Klebsiella pneumoniae; assay: Synergistic antibacterial activity against Klebsiella pneumoniae 11978 producing OXA-48 assessed as cefepime MIC at 4 ug/ml by broth microdilution method; type: functional; details: dose 4 µg/ml; method in brief: as §1
[14] = test system: Acinetobacter baumannii; assay: Synergistic antibacterial activity against Acinetobacter baumannii PR363 producing OXA-23 assessed as cefepime MIC at 4 ug/ml by broth microdilution method; type: functional; details: dose 4 µg/ml
[15] = test system: Acinetobacter baumannii; assay: Synergistic antibacterial activity against Acinetobacter baumannii PR381 producing OXA-24/40 assessed as cefepime MIC at 4 ug/ml by broth microdilution method; type: functional; details: dose 4 µg/ml
[16] = test system: Acinetobacter baumannii; assay: Synergistic antibacterial activity against Acinetobacter baumannii PR408 producing OXA-24/40 assessed as cefepime MIC at 4 ug/ml by broth microdilution method; type: functional; details: dose 4 µg/ml
[17] = test system: Acinetobacter baumannii; assay: Synergistic antibacterial activity against Acinetobacter baumannii PR476 producing OXA-24/40 assessed as cefepime MIC at 4 ug/ml by broth microdilution method; type: functional; details: dose 4 µg/ml
[18] = test system: Acinetobacter baumannii; assay: Synergistic antibacterial activity against ADC deleted Acinetobacter baumannii transfected with pWH1266 OXA-23 assessed as meropenem MIC at 4 ug/ml by broth microdilution method; type: functional; details: dose 4 µg/ml
[19] = test system: Klebsiella pneumoniae; assay: Synergistic antibacterial activity against Klebsiella pneumoniae 660/1568 producing KPC-3 assessed as meropenem MIC at 4 ug/ml by broth microdilution method; type: functional; details: dose 4 µg/ml; method in brief: as §1
[20] = test system: Klebsiella pneumoniae; assay: Synergistic antibacterial activity against Klebsiella pneumoniae 1315/2198 producing KPC-3 assessed as meropenem MIC at 4 ug/ml by broth microdilution method; type: functional; details: dose 4 µg/ml; method in brief: as §1
[21] = test system: Klebsiella pneumoniae; assay: Synergistic antibacterial activity against Klebsiella pneumoniae CAV 1636 producing OXA-181 assessed as meropenem MIC at 4 ug/ml by broth microdilution method; type: functional; details: dose 4 µg/ml
[22] = test system: Klebsiella pneumoniae; assay: Synergistic antibacterial activity against Klebsiella pneumoniae CAV 1543 producing OXA-48 assessed as meropenem MIC at 4 ug/ml by broth microdilution method; type: functional; details: dose 4 µg/ml
[23] = test system: Klebsiella pneumoniae; assay: Synergistic antibacterial activity against Klebsiella pneumoniae jefferson 1775 producing OXA-48 assessed as meropenem MIC at 4 ug/ml by broth microdilution method; type: functional; details: dose 4 µg/ml
[24] = test system: Escherichia coli; assay: Synergistic antibacterial activity against Escherichia coli DH10B assessed as cefepime MIC at 8 ug/ml by broth microdilution method; type: functional; details: dose 8 µg/ml
[25] = test system: Escherichia coli; assay: Synergistic antibacterial activity against Escherichia coli DH10B transfected with pBC SK (-) KPC-2 assessed as cefepime MIC at 8 ug/ml by broth microdilution method; type: functional; details: dose 8 µg/ml
[26] = test system: Escherichia coli; assay: Synergistic antibacterial activity against Escherichia coli DH10B transfected with pBC SK (-) OXA-48 assessed as cefepime MIC at 8 ug/ml by broth microdilution method; type: functional; details: dose 8 µg/ml; method in brief: as §1
[27] = test system: Acinetobacter baumannii; assay: Synergistic antibacterial activity against ADC deleted Acinetobacter baumannii assessed as cefepime MIC at 8 ug/ml by broth microdilution method; type: functional; details: dose 8 µg/ml
[28] = test system: Klebsiella pneumoniae; assay: Synergistic antibacterial activity against Klebsiella pneumoniae 729/1679 producing KPC-3 assessed as cefepime MIC at 8 ug/ml by broth microdilution method; type: functional; details: dose 8 µg/ml; method in brief: as §1
[29] = test system: Klebsiella pneumoniae; assay: Synergistic antibacterial activity against Klebsiella pneumoniae 761/1723 producing KPC-3 assessed as cefepime MIC at 8 ug/ml by broth microdilution method; type: functional; details: dose 8 µg/ml; method in brief: as §1
[30] = test system: Klebsiella pneumoniae; assay: Synergistic antibacterial activity against Klebsiella pneumoniae 440/1360 producing KPC-2 assessed as cefepime MIC at 8 ug/ml by broth microdilution method; type: functional; details: dose 8 µg/ml; method in brief: as §1
[31] = test system: Klebsiella pneumoniae; assay: Synergistic antibacterial activity against Klebsiella pneumoniae CAV 1636 producing OXA-181 assessed as cefepime MIC at 8 ug/ml by broth microdilution method; type: functional; details: dose 8 µg/ml
[32] = test system: Klebsiella pneumoniae; assay: Synergistic antibacterial activity against Klebsiella pneumoniae jefferson 1775 producing OXA-48 assessed as cefepime MIC at 8 ug/ml by broth microdilution method; type: functional; details: dose 8 µg/ml
[33] = test system: Pseudomonas aeruginosa; assay: Synergistic antibacterial activity against Pseudomonas aeruginosa CL232 assessed as cefepime MIC at 8 ug/ml by broth microdilution method; type: functional; details: dose 8 µg/ml
[34] = test system: Acinetobacter baumannii; assay: Synergistic antibacterial activity against Acinetobacter baumannii PR359 producing OXA-23 assessed as cefepime MIC at 8 ug/ml by broth microdilution method; type: functional; details: dose 8 µg/ml
[35] = test system: Klebsiella pneumoniae; assay: Synergistic antibacterial activity against Klebsiella pneumoniae 901/1860 producing KPC-3 assessed as meropenem MIC at 8 ug/ml by broth microdilution method; type: functional; details: dose 8 µg/ml
[36] = test system: Klebsiella pneumoniae; assay: Synergistic antibacterial activity against Klebsiella pneumoniae 977/1916 producing KPC-3 assessed as meropenem MIC at 8 ug/ml by broth microdilution method; type: functional; details: dose 8 µg/ml
[37] = test system: Klebsiella pneumoniae; assay: Synergistic antibacterial activity against Klebsiella pneumoniae 1354/2241 producing KPC-3 assessed as meropenem MIC at 8 ug/ml by broth microdilution method; type: functional; details: dose 8 µg/ml; method in brief: as §1
[38] = test system: Klebsiella pneumoniae; assay: Synergistic antibacterial activity against Klebsiella pneumoniae CAV 1636 producing OXA-181 assessed as meropenem MIC at 8 ug/ml by broth microdilution method; type: functional; details: dose 8 µg/ml
[39] = test system: Pseudomonas aeruginosa; assay: Synergistic antibacterial activity against Pseudomonas aeruginosa 715 assessed as meropenem MIC at 8 ug/ml by broth microdilution method; type: functional; details: dose 8 µg/ml
[40] = test system: Acinetobacter baumannii; assay: Synergistic antibacterial activity against Acinetobacter baumannii PR359 producing OXA-23 assessed as meropenem MIC at 8 ug/ml by broth microdilution method; type: functional; details: dose 8 µg/ml
Method in brief: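 Broth microdilution per CLSI guidelines in frozen panels. Test compound held at fixed 8 mg/L while the partner β-lactam concentration was increased. Run in triplicate; modal MIC reported.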

| Structure (SMILES) | K [1] | MIC [2] [µg/mL] | MIC [3] [µg/mL] | MIC [4] [µg/mL] | MIC [5] [µg/mL] | MIC [6] [µg/mL] | MIC [7] [µg/mL] | MIC [8] [µg/mL] | MIC [10] [µg/mL] | MIC [11] [µg/mL] | MIC [12] [µg/mL] | MIC [13] [µg/mL] | MIC [14] [µg/mL] | MIC [15] [µg/mL] | MIC [16] [µg/mL] | MIC [17] [µg/mL] | MIC [18] [µg/mL] | MIC [19] [µg/mL] | MIC [20] [µg/mL] | MIC [21] [µg/mL] | also measured |
| --- | --- | --- | --- | --- | --- | --- | --- | --- | --- | --- | --- | --- | --- | --- | --- | --- | --- | --- | --- | --- | --- |
| O.O=C(NC1CCNCC1)[C@@H]1CC[C@@H]2CN1C(=O)N2OS(=O)(=O)O [RELEBACTAM] | 3 10^-4/s | > 16 | > 16 | > 16 | ≤ 0.12 | ≤ 0.12 | ≤ 0.12 | 0.25 | 0.25 | ≤ 0.12 | 0.25 | 2 | 16 | > 16 | 16 | 2 | > 16 | ≤ 0.12 | ≤ 0.12 | 16 | MIC [9]: > 16 µg/mL; MIC [22]: 8 µg/mL; MIC [23]: 2 µg/mL |
| NC(=O)[C@@H]1CC[C@@H]2CN1C(=O)N2OS(=O)(=O)[O-].[Na+] [AVIBACTAM SODIUM] | 3.5 10^-4/s | > 16 | > 16 | > 16 | ≤ 0.12 | ≤ 0.12 | ≤ 0.12 | 0.5 | ≤ 0.12 | ≤ 0.12 | ≤ 0.12 | 0.25 | > 16 | > 16 | > 16 | 2 | > 16 | ≤ 0.12 | ≤ 0.12 | 1 | MIC [22]: ≤ 0.12 µg/mL; MIC [23]: ≤ 0.12 µg/mL |
| N#C[C@@H]1CC[C@@H]2CN1C(=O)N2OS(=O)(=O)[O-].[Na+] | 1 10^-3/s | > 16 | > 16 | > 16 | ≤ 0.12 | ≤ 0.12 | ≤ 0.12 | 0.5 | 0.25 | 0.25 | 0.25 | 0.5 | 8 | 16 | 8 | 2 | 16 | ≤ 0.12 | ≤ 0.12 | ≤ 0.12 | MIC [9]: 2 µg/mL; MIC [24]: ≤ 0.12 µg/mL; MIC [25]: ≤ 0.12 µg/mL; MIC [26]: ≤ 0.12 µg/mL; MIC [27]: 0.5 µg/mL; MIC [28]: 0.25 µg/mL; MIC [29]: ≤ 0.12 µg/mL; MIC [30]: 0.25 µg/mL; MIC [31]: 0.5 µg/mL; MIC [32]: ≤ 0.12 µg/mL; MIC [33]: > 16 µg/mL; MIC [34]: 8 µg/mL; MIC [22]: ≤ 0.12 µg/mL; MIC [23]: ≤ 0.12 µg/mL; MIC [35]: ≤ 0.12 µg/mL; MIC [36]: ≤ 0.12 µg/mL; MIC [37]: ≤ 0.12 µg/mL; MIC [38]: ≤ 0.12 µg/mL; MIC [39]: 16 µg/mL; MIC [40]: 4 µg/mL |
